System: MS2 coat protein
Experiment: apparent Kd, MS2 coat protein; higher = weaker binding; RNA-MaP array; FMN 200 µM where present
In short: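 Designs were transcribed by stalled E. coli RNA polymerase on Illumina sequencing-chip clusters. They were titrated with SNAP-549-labelled MS2 coat protein from 0.7 or 1.5 nM, doubling to 3 µM, without and then with constant ligand. Buffer: 100 mM Tris-HCl pH 7.5, 80 mM KCl, 4 mM MgCl2, BSA, DTT, yeast tRNA, Tween-20. Green signal was normalised to red-channel RNA signal and control-cluster median Fmax. Apparent Kd is the median of filtered per-cluster binding-curve fits.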

[1] = designed as: OFF switch for flavin mononucleotide, no ligand
[2] = ligand present: flavin mononucleotide, designed as: OFF switch for flavin mononucleotide
[3] = designed as: ON switch for flavin mononucleotide, no ligand
[4] = ligand present: flavin mononucleotide, designed as: ON switch for flavin mononucleotide

| Sequence | apparent Kd [1] | apparent Kd [2] | apparent Kd [3] | apparent Kd [4] |
| --- | --- | --- | --- | --- |
| GGGCCGGUGGAGAAGGAGCUUGCGAAACGCAUGCUAGGAUAUCCACAUGAGGAUCACCCAUGUGGGAAUAUCUGAUUUUCACAG | 3.82 nM | 4.76 nM | – | – |
| GUAUCCGCUGAGGAUAUAAACUCCCUUGAGGGUUUAGAAGGCAGCACAUGAGGAUCACCCAUGUGGUAAGUUUG | 17.1 nM | 29.2 nM | – | – |
| AGCUAGCUAGGAUAUGCGUAAAUGUCGAAAGACGUAUUGGGACAUGAGGAUCACCCAUGUAGAAGGAGCUAGCA | 29.1 nM | 54.5 nM | – | – |
| UCGUUGUCAGGAUAUCGUGUAUACAACUUUAGUUUUAUGUUCGAGAAGGGACAUGAGGAUCACCCAUGUUACGU | 65 nM | 239 nM | – | – |
| AAUUGGCUCGCGCAGGAUAUGGAUCAUUCCACAUGAGGAUCACCCAUGUUAAGGAGCCUUUGCAUCCAGAAGGGUGCUGGUCUUU | – | – | 41.2 nM | 14.6 nM |
| UUGCGCUGUCGAGAGGAUAUGCGGUGUUGGACAUGAGGAUCACCCAUGUUAGCGAUAGCUUUACGGUAGAAGGCUCUUCAGCUGC | – | – | 138 nM | 56.9 nM |
| GGUACUCAAAGAGUACCAAUACGAACAUGAGGAUCACCCAUGUAGGAUAUGCUACUCAAAGAGUAGCAGAAGGAUAUGUGCUUA | 16.9 nM | 15.3 nM | – | – |
| CCGCAUAAGCAGGAUAUCGUAUCGGAUACGAUACGAGAAGGGUUUACAUGAGGAUCACCCAUGUUCCUUAGCGG | 29.7 nM | 48.1 nM | – | – |
| AAAAGUUGAGGAUAUGGCUAUUUGGACAUGAGGAUCACCCAUGUGUCUAUGGCCCGGGUGCCAGAAGGUGAUUACU | 92.2 nM | 94.3 nM | – | – |
| AAAUGCUUGUCGAUGCUCGACAUGAGGAUCACCCAUGUAUAGCAGGAUAUGCAGAACUGACUCGUGCAGAAGGGCUAUACCUAA | 23.2 nM | 69.6 nM | – | – |
| GUCAGCUCGUGAGGAUAUACAUGUGCUGGAAACAGCACUAAUAGAAUCACAUGAGGAUCACCCAUGUAGAAGGCACGAGCUGAU | 16.9 nM | 40.8 nM | – | – |
| UUUUUUGUUGUGAGGAUAUCGUAUUUUUUUUGUUACGAGAAGGCACAUGAGGAUCACCCAUGUUUUUUGAUGUU | 24.8 nM | 56.7 nM | – | – |
| GUGGCCUAGGCACAGGAUAUGUUUCUCGUAACAUGAGGAUCACCCAUGUGCCUUUGAGAUUUUAUGCAGAAGGGUGCACGCCACG | – | – | 488 nM | 24.3 nM |
| GGAUGGACCCAGAAGGGCAGAUUCCGAGGGAUUUGAGAUGAGCGGAUAUGUAGGAUAUGGGUGGACAUGAGGAUCACCCAUGUC | – | – | 231 nM | 46.6 nM |
| CCAGUGUUAGGAUAUGAUACUAAUGGAUAGCAUUCCGCAGUUUAGAAGGGACAUGAGGAUCACCCAUGUACGGG | 144 nM | 139 nM | – | – |
| ACUCAGUCAGGAUAUCGUUAAUUUAAUUGUUUGUUUUAGUUCGAGAAGGGACAUGAGGAUCACCCAUGUACUCA | 25.3 nM | 51.2 nM | – | – |
| CACGUCCUCACAGGAUAUGCUGGACUUUGUCCAGCAGAAGGGUGAAACAUGAGGAUCACCCAUGUUAGGACGUGUAUAUUUAAU | – | – | 86.7 nM | 625 nM |
| UAGAAGUCAGGAUAUCCUGCUCGUCACUUGCGUGAUGAGUAGGAGAAGGGACAUGAGGAUCACCCAUGUAAAGU | 56.5 nM | 63.9 nM | – | – |
| AACGGGUGGGUAGGAUAUGGCUAUGUCUCAUUGCUAGAAGGACCAGCUGCUACAUGAGGAUCACCCAUGUCGUAGUGCACCCAC | – | – | 93.2 nM | 24.5 nM |

| Sequence | apparent Kd [1] | apparent Kd [2] | apparent Kd [3] | apparent Kd [4] |
| --- | --- | --- | --- | --- |
| GAUACACAUGAGGAUCACCCAUGUGAGGAUAUGCGUACGUUGUCCGUAGGCGACGUGCGCAGAAGGCGCUUGGU | 72.2 nM | 75 nM | – | – |
| UUUUAACAUGAGGAUCACCCAUGUGAGGAUAUCGAAAUUUAUAUUAAUAUUAUUAUUUCGAGAAGGCACAUUUU | 136 nM | 137 nM | – | – |
| AAAAGACAUGAGGAUCACCCAUGUAAAGACGUAGGAGGAUAUGUAUGGAAACCAUACUGUACAGAAGGCCUUUGUC | – | – | 23.8 nM | 18.3 nM |
| GGCAAUAACGAGGAUAUCGUAUCGGAAACGAUACGAGAAGGUGUAACAUGAGGAUCACCCAUGUUCCUCAAGCC | 37.9 nM | 37.2 nM | – | – |
| UUAAUUAAUUAAUUCGUCAAUUACAUGAGGAUCACCCAUGUAUAGGAUAUGCAGUGGAAUACACUGCAGAAGGAUACAAAGACG | 18.3 nM | 21.4 nM | – | – |
| AAUAACAGAGGAUAUACUAUUUUAUGUGUUUGUUGUUUUAAACAUGAGGAUCACCCAUGUAGAAGGCUGAGUAA | 24.3 nM | 30.4 nM | – | – |
| CUAUGCGGAAUAGGAUAUUCGAUCAUGAGGAUAGAAGAAGGGUUACAUGAGGAUCACCCAUGUAUGCACAUGAGGAUCCCUUAG | 221 nM | 243 nM | – | – |
| AGGCGAGUAGGAUAUGCAUAUUUACAGGAAAGCUGGAUGGUACAUGAGGAUCACCCAUGUAGAAGGGCUCUGAA | 18.7 nM | 20.7 nM | – | – |
| UGGUACUAGGGAGGAUAUGGGAAGAUACAUGAGGAUCACCCAUGUUUAGGAAUGCCGAGAGGCAACUAGAAGGCCCUAGUACCU | – | – | 832 nM | 46.1 nM |
| UUAAAUCAUGUAGGAUAUCCGAUGCGAAGCGUUGGAGAAGGACAUGAGGAUCACCCAUGUUCUAGCGUCUGAGUACAGAUGCAA | 30.6 nM | 140 nM | – | – |
| GGAGCCGGCACUGAGGAUAUUCAUAUUAAAACAUGAGGAUCACCCAUGUAGGCCAGAAGGCCUUGGGAGAAGGCGGGUCGGCCCG | – | – | 531 nM | 35.3 nM |
| AAAUUAAGUGUGAGGAUAUGCUGGUCCUUAGAUCAGCAGAAGGCACAUGAGGAUCACCCAUGUAAUAUAUUUAA | 38.9 nM | 193 nM | – | – |
| CGUUGACAUGAGGAUCACCCAUGUCAGAUCUGGUCAGGAUAUGGUGUGGUUUGGCUAUUGCCAGAAGGGACGUCUG | – | – | 43.1 nM | 46.8 nM |
| UAUAUAUAGUAAGGAUAUGUAUUAAUAUUAUAAACAGAAGGUACUGACAUGAGGAUCACCCAUGUUUUAGUGUGGGCAUGUAGA | 87.6 nM | 128 nM | – | – |
| GCUGCAUAGGCAGGAUAUGCAACAAUUCGAAUAAAAUAUAACGAAUUGACAUGAGGAUCACCCAUGUAGAAGGGCCUGUGCAGU | 18.6 nM | 20 nM | – | – |
| GUGCUCAUGUAAGGAUAUGCAGCCGUUUCGGCUGCAGAAGGUACUAUAAUACAUGAGGAUCACCCAUGUCUCUAUAAUUUGGUG | – | – | 113 nM | 239 nM |
| AAAAAACAUGAGGAUCACCCAUGUAAGGAUAUCGUGCAGAAAAAAAAAAAAAACUGCACGAGAAGGUACAAGGA | 74.4 nM | 108 nM | – | – |
| AAAUCACAUGAGGAUCACCCAUGUGAGGAUAUGAUACUAUGUACUUCGGUACAUAGUAUCAGAAGGCAUAUGGA | 23 nM | 35.9 nM | – | – |
| AAGUUUUUACAAGGAUAUCAAUUUUAUCUUAAUUCAACAUGAGGAUCACCCAUGUAACAAUGGAGUGAGAAGGUGUAAUGGCUU | – | – | 617 nM | 234 nM |

| Sequence | apparent Kd [1] | apparent Kd [2] | apparent Kd [3] | apparent Kd [4] |
| --- | --- | --- | --- | --- |
| AUUUGACAUGAGGAUCACCCAUGUGAGGAUAUCGUUAUUUACUUUGUUUAUAGUAUCUCGAGAAGGCACAUUUG | 63.3 nM | 220 nM | – | – |
| UUAAUGUCAGGAUAUCUUAGGUGGGUGCGAAGAUUCAUUUUGGAGAAGGGACAUGAGGAUCACCCAUGUACCUU | 18.7 nM | 19.5 nM | – | – |
| GAGCUCGAUGAGAAGGGUUACAUGAGGAUCACCCAUGUCGACCUUGGCGUAACAGGAUAUCAUCGGACUCAGUGCGUUGACCCA | 25.6 nM | 137 nM | – | – |
| GCUACAUAUUUUAAGUUUGAUUAUCUAGAAGGUAGAUACAUGAGGAUCACCCAUGUUUAGAGUUCUAAGGAUAUAGUUUGUAGC | – | – | 6.12 nM | 5.91 nM |
| AUCAUGUAAGGAUAUCUUACAUGUGACUUCGGUCACUGUCAAGAGAAGGUACAUGAGGAUCACCCAUGUAUGAC | 14.7 nM | 19 nM | – | – |
| CUAAAUCAUGUAGGAUAUGCGUGGCGAAGCUAUGCAGAAGGACAUGAGGAUCACCCAUGUCAAAAUUUCUGCGUACAGACGGAA | 15.5 nM | 30.7 nM | – | – |
| CUUUAGUGAGGAUAUCAGUAGUAAUACAAUAGUAUUACUACUGAGAAGGCACAUGAGGAUCACCCAUGUUCUUC | 17.3 nM | 50 nM | – | – |
| GUAAAUCAUGUAGGAUAUGCAUGGCGAAGCUACGCAGAAGGACAUGAGGAUCACCCAUGUUCUGGCUACCGGAUACGGUGGCAA | 21.1 nM | 87.6 nM | – | – |
| UGUGCCGGAUCAGGAUAUCCACAGCGGCAAUCACAUGAGGAUCACCCAUGUGGAGAAGGGAUUCGCGAAUUAAUAUCUCGAUAA | 33.5 nM | 56.6 nM | – | – |
| AUUGACUGAGGAUAUUGUACUGCUGACAUGAGGAUCACCCAUGUAUGCUAACUCGGCCGUCGAGAAGGCAGUCAUG | 29.2 nM | 17.3 nM | – | – |
| CUCAUUAACAUGAGGAUCACCCAUGUUGGCCAGUCUCACACCAGAAGGCCCGUUGAGCACAGCAGGGAGGAUAUGGGUGACAUA | – | – | 309 nM | 211 nM |
| CUUCUGUGAGGAUAUGUUAGCUCCCAGCAAGUCGCUGAGAGACAGAAGGCACAUGAGGAUCACCCAUGUGGGCG | 35.1 nM | 177 nM | – | – |
| AAGUUGACAGGAUAUACUUGGGCAACUUAUAUACUAAUAUAACAUGAGGAUCACCCAUGUAGAAGGGUCAGAAA | 54 nM | 72.5 nM | – | – |
| UACGGACAUGAGGAUCACCCAUGUGAGGAUAUCGGUACCGAUAGCAUAAUAUACUCGGCGAGAAGGCACAGCGU | 30 nM | 31.8 nM | – | – |
| GUGCAGAUGUAAGGAUAUCGACUGGAUAACAGUCGAGAAGGUACAUGAGGAUCACCCAUGUAAAUGAAAGAUAAUAAACUGCAC | 14.4 nM | 24.9 nM | – | – |
| AUGCUUCACACAGGAUAUACAUGAGGAUCACCCAUGUGUCCUAGGUAGCUGACACGAGCUACCCGGUAGAAGGGUGUGAAGCAU | 17 nM | 58.4 nM | – | – |
| UAAUUGUGAGGAUAUCAGGUGUGCUAGCGUACUGGUACAUCUGAGAAGGCACAUGAGGAUCACCCAUGUUCCUU | 13.8 nM | 37.6 nM | – | – |
| UGUCGGAGCAGAGGAUAUUACAUGAGGAUCACCCAUGUAUGAACCAAUAGCUAGAAACAGCAAUGUAAGAAGGCUGCUCCGACA | 8.97 nM | 113 nM | – | – |

Reference: the EternaBench riboswitch data
